Published values from different studies.
Lines come from different studies, so protocols differ.
CDK4: Cyclin-dependent kinase 4 (CDK4, Homo sapiens, UniProt P11802)
CDK4 with cyclin D3: Cyclin-dependent kinase 4, with cyclin D3 (CDK4, Homo sapiens, UniProt P11802)
CDK4 with cyclin D1: Cyclin-dependent kinase 4, with cyclin D1 (CDK4, Homo sapiens, UniProt P11802)

CCOC(=O)[C@H]1Cc2c(cc([N+](=O)[O-])cc2[N+](=O)[O-])[C@H](O)[C@]12C(=O)Nc1cccc(Br)c12
inhibition (CDK4; cell-free assay, inhibitor, TR-FRET; 1 µM): 29.4%

Cc1nn(C)cc1-c1nc2c(N3CCN(Cc4ccc(Cl)cc4)CC3)c(Cl)cnc2[nH]1
remaining binding (CDK4 with cyclin D3; binding, competition with immobilised ligand; 1 µM): 74%

Nc1ncc(-c2nc(N3CCOCC3)nc(N3CCOCC3)n2)c(C(F)F)n1
remaining binding (CDK4 with cyclin D3; binding, competition with immobilised ligand; 10 µM): 87%

CCOC(=O)[C@H]1Cc2c(cc([N+](=O)[O-])cc2[N+](=O)[O-])[C@H](O)[C@]12C(=O)Nc1ccc([N+](=O)[O-])cc12
inhibition (CDK4; cell-free assay, inhibitor, TR-FRET; 1 µM): 37.9%

Cn1cncc1[C@](O)(COc1ccc(C#N)cc1-c1ccc(OC(F)(F)F)cc1)c1ccc(C#N)cc1
remaining binding (CDK4 with cyclin D1; cell-free assay, competition with immobilised ligand; 1 µM): 100%

O=c1[nH]c2ccccc2n1C1CCN(Cc2ccc(-c3[nH]c4cc5ncnc5cc4nc3-c3ccccc3)cc2)CC1
remaining signal (CDK4 with cyclin D3; cell-free assay; 0.5 µM): 99.7%

N#CC1(c2ccccn2)CCN(Cc2cc(C(=O)O)c(=O)n3ccccc23)CC1
remaining binding (CDK4 with cyclin D3; cell-free assay, competition with immobilised ligand; 1 µM): 82%

CC(C)(C)c1cc(C=C(C#N)C#N)cc(Br)c1O
remaining activity (CDK4 with cyclin D1; enzyme activity, inhibitor; 0.5 µM): 115%
